Assay outcomes deposited in PubChem BioAssay by Broad Institute.
rRNA inh HTS – selective bacterial rRNA inhibition in E. coli | E. coli WT GFP vs humanized-ribosome RFP mutants, fluorescence, 24 h; hits give low values; DMSO median 0, no signal -100 | GFP signal change (wild-type ribosome), % (no concentration beside the values) | hit rate 1.6% among 350,000;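 active = significant combined selectivity score with lowered wild-type GFP, culture density cut under 30%, mutant RFP and density less affected; inactive = any of these conditions unmet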
MLL AF4-AF9 inh – MLL-AF4/AF9 protein interaction inhibition | P42568 | inhibition, % at 10 µM | hit rate 0.47% among 350,000 | AID 651704 | AlphaScreen, biotin-AF4 peptide binding to FLAG-AF9;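 active = every replicate reaching a set inhibition limit, whatever the replicate mean, cut at about 25% in these data; inconclusive = mean inhibition reaches that limit but some replicates miss it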;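 note: 0% = plate neutral control median and 100% = total signal loss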
E-sel inducer – induces E-selectin expression in human endothelial cells; P16581; HUVEC E-selectin immunofluorescence imaging; normalized: neutral wells 0, TNF-alpha wells 100; activation, % at 7.58 µM; hit rate 0.37% among 260,000;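 active = mean E-selectin-positive cell signal at least 10% of the positive control, reached in at least 60% of replicates, without over 20% cell loss; inconclusive = no rule given, readout overlaps actives, possibly toxicity-flagged; inactive = the rest, including those meeting only one limit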
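Material: HUVEC primary endothelial cells; Amount: 3,000 cells per well; Dosing: single concentration; Medium: EGM-2 growth medium on 0.1% gelatin-coated wells; Read-out basis: percent E-selectin-positive cells; Signal: immunofluorescence imaging; Control set: TNF-alpha, DMSO.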
RAD54 inh – inhibitors of human RAD54 branch migration; inhibition, % at 10.4 µM; Q92698; AID 602329; RAD54 Holliday junction branch migration, FAM/BHQ fluorescence; hit rate 0.14% among 360,000;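 active = mean normalized replicate activity at least 40 and at least half of replicates scoring 40 or more; inconclusive = only one of the two criteria met; inactive = mean below 40 and under half of replicates reaching 40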;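 note: 0% = median of neutral control wells and 100% = median of positive control wells; inhibitors cause a drop in the FAM fluorescence signal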
INS-1E GSIS act – primary screen for activators of insulin secretion dependent on glucose, INS-1E cells, GLuc reporter luminescence | INS-1E GLuc reporter insulin secretion, 2-3 h | activation, % at 16.6 µM | hit rate 0.61% among 370,000 | AID 743287;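 active = lowest replicate activation of at least 40%, so every replicate reaches that level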;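 note: 0% = median of neutral control wells and 100% = median of IBMX positive control wells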
RAD52 inh – RAD52 (human) annealing inhibition | AID 651710 | recombinant RAD52 DNA annealing, FRET fluorescence | inhibition, % at 18.7 µM | hit rate 0.46% among 360,000;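 active = every replicate showing at least 50% inhibition; inconclusive = mean inhibition at least 50% but not in every replicate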
Target sequence (P43351 whole entry, looked up): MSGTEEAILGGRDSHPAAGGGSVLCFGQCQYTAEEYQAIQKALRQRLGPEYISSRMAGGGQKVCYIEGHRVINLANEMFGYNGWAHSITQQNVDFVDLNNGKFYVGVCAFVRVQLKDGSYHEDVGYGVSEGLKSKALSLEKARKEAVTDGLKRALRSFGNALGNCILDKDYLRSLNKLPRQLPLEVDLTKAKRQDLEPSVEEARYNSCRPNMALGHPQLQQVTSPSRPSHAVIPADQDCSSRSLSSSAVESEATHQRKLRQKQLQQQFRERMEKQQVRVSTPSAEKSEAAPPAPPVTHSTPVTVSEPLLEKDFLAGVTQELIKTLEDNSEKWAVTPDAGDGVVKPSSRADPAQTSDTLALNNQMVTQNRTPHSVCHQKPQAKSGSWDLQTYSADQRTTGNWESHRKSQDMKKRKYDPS
An asterisk follows results filed as active. This is a sample that favours compounds with a hit; in the whole collection about 2.6% have one here.

Results for O=C(c1ccco1)N(Cc1ccc(Cl)cc1)C1CCS(=O)(=O)C1 (stereo unspecified) ?
rRNA inh HTS: 2; MLL AF4-AF9 inh: 1; RAD54 inh: 3; INS-1E GSIS act: 42*; RAD52 inh: -6

What do the screens show for `CCCOC(=O)Nc1ccc(S(=O)(=O)Nc2ncccn2)cc1`?
rRNA inh HTS: 11; MLL AF4-AF9 inh: -3; E-sel inducer: 3; RAD54 inh: 7; INS-1E GSIS act: 54*; RAD52 inh: -18

Results for Clc1ccc(SCc2cn3ccccc3n2)cc1 ?
rRNA inh HTS: -28*; MLL AF4-AF9 inh: -6; INS-1E GSIS act: -8; RAD52 inh: 3

What do the screens show for `CCc1nc(SCC(=O)c2ccccc2)c2c(=O)n(C)c(=O)n(C)c2n1`?
rRNA inh HTS: 8; MLL AF4-AF9 inh: -7; INS-1E GSIS act: 41*; RAD52 inh: -11

What do the screens show for `Cc1onc(-c2ccccc2)c1C(=O)Nc1ccccc1N1CCOCC1`?
RAD54 inh: 4

Results for COc1ccc(C(=O)Nc2ccc3c(c2)OC[C@@H](C)NC[C@@H](C)[C@H](OC)CN(C)C3=O)cc1 ?
rRNA inh HTS: 0; MLL AF4-AF9 inh: -2; E-sel inducer: 0; RAD54 inh: 0; INS-1E GSIS act: -2; RAD52 inh: -1

Results for NNC(=O)c1cccnc1Oc1ccccc1 ?
rRNA inh HTS: 10; MLL AF4-AF9 inh: -2; E-sel inducer: 0; RAD54 inh: -3; INS-1E GSIS act: 44*; RAD52 inh: -19

Results for CCN(CC)c1ccc(Nc2nc(Cl)ncc2Br)cc1 ?
rRNA inh HTS: 5; MLL AF4-AF9 inh: 27*; RAD54 inh: -1; INS-1E GSIS act: 13; RAD52 inh: 0

Results for O=C(NCc1ccco1)c1ccc2c(=O)n(CCC3=CCCCC3)c(=O)[nH]c2c1 ?
INS-1E GSIS act: 68*

What do the screens show for `Cc1ccc(S(=O)(=O)Nc2ccc3c(c2)C(=O)N([C@@H](C)CO)C[C@@H](C)[C@@H](CN(C)S(C)(=O)=O)O3)cc1`?
rRNA inh HTS: -1; MLL AF4-AF9 inh: -4; E-sel inducer: 0; RAD54 inh: 1; INS-1E GSIS act: 10; RAD52 inh: -8

What do the screens show for `Cc1cccc2c1NC(=O)C2=Nc1ccc(Cl)cc1`?
rRNA inh HTS: -19*; MLL AF4-AF9 inh: -10; RAD54 inh: 5; INS-1E GSIS act: 7; RAD52 inh: -21

What do the screens show for `CC(C)NC(=O)N(C)C[C@@H]1Oc2ccc(NC(=O)CCC(F)(F)F)cc2CC(=O)N([C@@H](C)CO)C[C@@H]1C`?
rRNA inh HTS: -3; MLL AF4-AF9 inh: -2; E-sel inducer: 25; RAD54 inh: -13; INS-1E GSIS act: 23; RAD52 inh: -6

Results for Cc1ccc(/C(=N/Nc2ncnc3ccccc23)C(=O)O)cc1 ?
rRNA inh HTS: -3; MLL AF4-AF9 inh: 5; E-sel inducer: 51*; RAD54 inh: 0; INS-1E GSIS act: 4; RAD52 inh: -23

Results for C[C@H]1CN([C@@H](C)CO)C(=O)CCCn2cc(nn2)CO[C@H]1CN(C)Cc1ccc(C(=O)O)cc1 ?
rRNA inh HTS: 0; MLL AF4-AF9 inh: -1; E-sel inducer: 0; INS-1E GSIS act: -4; RAD52 inh: -3

What do the screens show for `CC(C)NC(=O)Nc1ccc2c(c1)CC(=O)N([C@H](C)CO)C[C@@H](C)[C@H](CN(C)Cc1ccc(C(=O)O)cc1)O2`?
rRNA inh HTS: 6; MLL AF4-AF9 inh: -3; E-sel inducer: -2; RAD54 inh: 10; INS-1E GSIS act: 17; RAD52 inh: -4

Results for O=C(N/N=C/c1sc(N2CCOCC2)nc1-c1ccccc1)c1ccccc1Cl ?
rRNA inh HTS: 2; MLL AF4-AF9 inh: -3; E-sel inducer: -1; RAD54 inh: 0; INS-1E GSIS act: 9; RAD52 inh: -18

What do the screens show for `C[C@@H]1CN([C@H](C)CO)C(=O)c2cc(NC(=O)Nc3ccccc3)ccc2O[C@@H](C)CCCCO[C@@H]1CN(C)C(=O)NC1CCCCC1`?
rRNA inh HTS: 1; MLL AF4-AF9 inh: 1; E-sel inducer: 0; RAD54 inh: -9; INS-1E GSIS act: -7; RAD52 inh: -6

What do the screens show for `Cc1noc(C)c1S(=O)(=O)Nc1ccc2c(c1)C(=O)N([C@@H](C)CO)C[C@@H](C)[C@@H](CN(C)Cc1ccc(Oc3ccccc3)cc1)O2`?
rRNA inh HTS: -14; MLL AF4-AF9 inh: 8; E-sel inducer: -5; RAD54 inh: -4; INS-1E GSIS act: -6; RAD52 inh: 4

Results for C[C@H](CO)N1C[C@H](C)[C@H](CN(C)Cc2ccc(Cl)c(Cl)c2)Oc2c(NC(=O)CCCCCC(=O)Nc3ccccc3N)cccc2C1=O ?
rRNA inh HTS: -7; MLL AF4-AF9 inh: -3; E-sel inducer: 410*; INS-1E GSIS act: 6; RAD52 inh: -5

How did C[C@@H]1CN([C@H](C)CO)C(=O)Cc2cc(NC(=O)CCN3CCOCC3)ccc2O[C@H]1CN(C)C(=O)Nc1ccc2c(c1)OCO2 do in these assays?
rRNA inh HTS: 3; MLL AF4-AF9 inh: 1; E-sel inducer: inconclusive; RAD54 inh: 5; INS-1E GSIS act: 4; RAD52 inh: -5

What do the screens show for `COc1cccc(CNC(=O)CN2c3cccc4cccc(c34)S2(=O)=O)c1`?
rRNA inh HTS: -37*; MLL AF4-AF9 inh: 4; E-sel inducer: 2; RAD54 inh: 0; INS-1E GSIS act: 17; RAD52 inh: -22

How did COc1ccc(Oc2nc(-c3ccccn3)ncc2OC)cc1 do in these assays?
rRNA inh HTS: -28*; MLL AF4-AF9 inh: 2; INS-1E GSIS act: 45; RAD52 inh: -19

What do the screens show for `CC1CCCN(C2=C(NS(=O)(=O)c3ccc(Br)cc3)C(=O)c3ccccc3C2=O)C1` (stereo unspecified)?
rRNA inh HTS: -2; MLL AF4-AF9 inh: -8; RAD54 inh: -8; INS-1E GSIS act: 15; RAD52 inh: -15

What do the screens show for `COc1cc2c(cc1OC)-c1cc(NCc3ccccn3)nc(=O)n1CC2`?
RAD54 inh: -15; INS-1E GSIS act: 63*

What do the screens show for `CCCNC(=O)C[C@@H]1CC[C@@H]2[C@H](COc3ccc(NC(=O)c4cscn4)cc3C(=O)N2C)O1`?
rRNA inh HTS: 1; MLL AF4-AF9 inh: -3; E-sel inducer: 0; INS-1E GSIS act: 6
